High-throughput results as filed in PubChem.
Redox H2O2 prof: compounds producing H2O2 with reducing agent – biochemical, NIH compound library profiling, artefact control for MLSCN library redox annotation, primary screen. 200,000 compounds, 0.03% hits. activation, % at 10 µM. DTT-dependent redox cycling H2O2, phenol red/HRP absorbance; 100% = 100 µM peroxide control, 0% = buffer;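 active = activation of at least 50% relative to the plate's high and low controls in the primary single-dose screen; inactive = activation below 50%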;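 note: compound incubated with DTT at 0.8 mM final as the reducing agent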
Lipid droplet: hepatic lipid droplet formation modulation | AML12 mouse hepatocytes, oleate lipid droplets, BODIPY imaging | inhibition, % at 6.5 µM | 240,000 compounds, 0.4% hits | AID 1656;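 active = lipid droplet intensity inhibited by at least 50%, with more than 500 cells counted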
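Material: mouse AML12 hepatocyte cell line, fixed after treatment; Timing: compound with oleate, overnight; Technique: high-content imaging of BODIPY-stained droplets and DAPI nuclei; Probe or stimulus: oleate, 100 µM final; Dosing: compound at 6.5 µM only.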
MPTP inh: blocks calcium-induced mitochondrial swelling. isolated mouse mitochondria, Ca2+ swelling absorbance, 30 min. inhibition, % at 10 µM. 360,000 compounds, 1.4% hits. AID 602449;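 active = inhibition of 50% or more, scaled per plate between neutral and stimulator controls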
T cruzi repl: T. cruzi replication inhibition. T. cruzi beta-gal in NIH3T3, luminescence, 90 h. inhibition, % (concentration not given with the values). 300,000 compounds, 1.4% hits. AID 1885;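 active = mean inhibition across valid replicates above about 55%, limit read from the data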;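 note: signal also drops with host cell toxicity which is not excluded here; higher percent means less beta-gal luminescence so fewer parasites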
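System – NIH/3T3 host cells with β-galactosidase reporter T. cruzi · Doses – single 50 nL compound addition per well in DMSO · Reagent – 5000 T. cruzi trypomastigotes/well · Medium – Low-serum DMEM with 2% FBS · Timing – ≥90 h infection period, 3 h prior cell attachment · Evaluation – parasite load inhibition, % · Technique – GalScreen luminescence, 60 min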
Lmaj promast: inhibitors of Leishmania major promastigote growth. Leishmania major promastigotes, resazurin fluorescence viability. inhibition, % at 10 µM. 200,000 compounds, 9% hits. AID 1063; in the data active = inhibition above about 50%;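 note: promastigotes grown with compound for 44 hours at 28 °C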
Hep lipid conf: hepatic lipid droplet formation inhibition, confirmed; shares compounds with Lipid droplet; AML12 mouse hepatocytes, BODIPY lipid droplet imaging; droplets induced with 100 µM oleic acid; AID 463183; inhibition, % at 5.2 µM; 870 compounds, 65% hits;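 active = inhibition of lipid droplet metric at least 50%, with more than 300 cells in each of four replicates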
AML12 tox img: toxic to AML12 mouse hepatocytes in counter-screen. 870 compounds, 3% hits. AID 463200. z-score at 5 µM. shares compounds with Lipid droplet. DAPI nuclear morphology cytotoxicity imaging; hits give high values; cells fed 100 µM oleate overnight; in the data active = z-score above about 6.3;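 note: compound exposure lasted overnight at 37 °C before fixation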
AML12 tox ATP: confirmation of cytotoxicity in AML12 mouse hepatocytes; shares compounds with Lipid droplet; AML12 mouse hepatocyte viability, ATP luminescence; cells loaded with 100 µM oleic acid; cytotoxicity, % at 50 µM; 530 tested, under 10 active; AID 463219;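 active = cytotoxicity above 50% in each of four replicates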;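 note: compound exposure lasted overnight at 37 °C before the ATP read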
Large screens that a line does not name were inactive (follow-up assays come after a bar, where shown). Shown is part of a subset that was picked to be rich in hits.

COc1ccc(/C=N/N=C/c2ccc(OC)c(OC)c2)cc1OC	none
COc1ccc(C2(c3ccc(OC)cc3)NC(=O)N(CC(=O)Nc3ccccc3C)C2=O)cc1	Lipid droplet 60.4 (no result: Redox H2O2 prof, Lmaj promast) | Hep lipid conf 103.6 | AML12 tox img inactive | AML12 tox ATP inactive
COc1ccc(C2(c3ccc(OC)cc3)NC(=O)N(CC(=O)Nc3ccc(OC)c(OC)c3)C2=O)cc1	Lipid droplet 52.1 (no result: Redox H2O2 prof, Lmaj promast) | Hep lipid conf 73.5 | AML12 tox img inactive | AML12 tox ATP inactive
CCCOC(=O)c1ccc(NC(=O)c2ccc(Br)o2)cc1	Lipid droplet 74.4 | Hep lipid conf 81.8 | AML12 tox img inactive | AML12 tox ATP inactive
COc1ccccc1NC(=O)C1CCN(C(=O)NCc2ccccc2)CC1	Lipid droplet 50.6 (no result: Redox H2O2 prof, Lmaj promast) | Hep lipid conf 80.3 | AML12 tox img inactive | AML12 tox ATP inactive
O=S(=O)(NCC(c1cccs1)N1CCc2ccccc2C1)c1ccccc1 (stereo unspecified)	none (no result: Redox H2O2 prof, Lipid droplet, Lmaj promast)
COC(=O)C1=C(Nc2ccc(C)cc2)C=C(C)C(C(=O)OC)C1c1ccc(OC)cc1 (stereo unspecified)	none
O=C(NCCc1cccnc1)c1cc(COc2ccc(F)cc2F)on1	Lipid droplet 95.1 (no result: Redox H2O2 prof, Lmaj promast) | Hep lipid conf inactive | AML12 tox img inactive
CSc1nc2ccccc2n1CC(=O)Nc1c(C)cccc1C	Lipid droplet 54.7 | Hep lipid conf inactive | AML12 tox img inactive
CN1C(=O)Cc2cc(S(=O)(=O)N3CCN(c4ccccc4F)CC3)ccc21	none (no result: Redox H2O2 prof, Lmaj promast)
N/C(=N/O)c1nc(N2CCCC2)nc(N(c2ccccc2)c2ccccc2)n1	Lipid droplet 64.9 | Hep lipid conf 107.1 | AML12 tox img inactive | AML12 tox ATP inactive
Cc1ncoc1C(=O)N1CCCC(N2CCN(c3cccc(C(F)(F)F)c3)CC2)C1 (stereo unspecified)	none (no result: Redox H2O2 prof, Lmaj promast)
CC(C)(C)c1cc(NC(=O)Nc2ccc(Cl)cc2Cl)no1	Lipid droplet 50.5 (no result: Redox H2O2 prof, Lmaj promast) | Hep lipid conf inactive | AML12 tox img inactive
CN1C(=O)[C@H]2[C@@H](C3CC3)N3C(=O)CN(Cc4ccccn4)C(=O)[C@@]3(Cc3ccccc3)[C@H]2C1=O	Lipid droplet 59.5 (no result: Redox H2O2 prof, Lmaj promast) | Hep lipid conf inactive | AML12 tox img inactive
CNC(=O)C1CCCN1S(=O)(=O)c1ccc(OC)cc1 (stereo unspecified)	none
O=C(NC1CCCc2c1cnn2-c1ccccc1F)c1ccccn1 (stereo unspecified)	Lipid droplet 71.3 (no result: Redox H2O2 prof, Lmaj promast) | Hep lipid conf 88.5 | AML12 tox img inactive | AML12 tox ATP inactive
O=C(NC1CCCCC1)C(c1ccccc1)N(C(=O)c1csnn1)C1CC1 (stereo unspecified)	none (no result: Redox H2O2 prof, Lmaj promast)
Cc1cc(C)c(C(=O)NC2CCCc3c2cnn3-c2cccc(C)c2C)o1 (stereo unspecified)	Lipid droplet 81.2 (no result: Redox H2O2 prof, Lmaj promast) | Hep lipid conf 105.4 | AML12 tox img inactive | AML12 tox ATP inactive
Cc1ccc(S(=O)(=O)CC(=O)c2cc(C)c(O)c(C)c2)cc1	none
Cc1cc(C)c(S(=O)(=O)Nc2ccccc2C(=O)N2CCCC2)c(C)c1	none (no result: Redox H2O2 prof, Lmaj promast)
COC(=O)c1ccccc1NC(=O)c1cccc(NC(=O)c2ccc(Br)o2)c1C	Lipid droplet 61.6 | Hep lipid conf 96.0 | AML12 tox img inactive | AML12 tox ATP inactive
COCc1ccc(C(=O)NC2CCCc3c2cnn3-c2ccc(C)c(C)c2)o1 (stereo unspecified)	Lipid droplet 61.3 (no result: Redox H2O2 prof, Lmaj promast) | Hep lipid conf 99.8 | AML12 tox img inactive | AML12 tox ATP inactive
O=C(Cn1nnc(-c2ccc([N+](=O)[O-])cc2)n1)NNC(=O)c1ccccc1	Lipid droplet 59.2 (no result: Redox H2O2 prof, Lmaj promast) | Hep lipid conf inactive | AML12 tox img inactive
CCOc1cc(C2C(C#N)=C(N)OC3=C2C(=O)CC(C)(C)C3)cc([N+](=O)[O-])c1O (stereo unspecified)	none
CCCNc1nc2nc3ccccn3c(=O)c2cc1C(=O)NCCN1CCOCC1	none (no result: Redox H2O2 prof, Lmaj promast)
Cc1ccc(CN2C3=NCCN3c3ccccc32)cc1	none
